Source: ChEMBL document CHEMBL1641497, “A potent and selective indole N-type calcium channel (Ca(v)2.2) blocker for the treatment of pain” (Bioorg Med Chem Lett, 2011)
The source made the active and inactive calls. No cut-off for these calls is given here.

Columns and labels:
[1] = Plasma clearance in dog at 1 mg/kg, iv and 3 mg/kg, po; type: ADME, organism-based, Canis lupus familiaris
Summary of the method: (§1)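 Dog PK with 1.0 mg/kg IV and 3.0 mg/kg PO doses, based on plasma analysis. Parameters: dose-normalized AUC (μM h kg/mg), plasma clearance (mL/min/kg), T1/2 (h) and oral bioavailability (%).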

[2] = Oral bioavailability in rat at 3 mg/kg; type: ADME, organism-based; conditions: in vivo
Summary of the method: (§2)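 Rat PK with 1.0 mg/kg IV and 3.0 mg/kg PO doses, based on plasma analysis. Parameters: Cmax, dose-normalized AUC (μM h kg/mg), plasma clearance (mL/min/kg), Vdss (L/kg), T1/2 (h) and oral bioavailability (%).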

[3] = biological target: Cav1.2 (voltage-dependent L-type calcium channel subunit alpha-1C) (Homo sapiens, UniProt Q13936); experiment: Blockade of Cav1.2 channel at 10 uM by fluorescent calcium-influx assay
Sequence of Cav1.2 (voltage-dependent L-type calcium channel subunit alpha-1C) (Q13936 whole entry): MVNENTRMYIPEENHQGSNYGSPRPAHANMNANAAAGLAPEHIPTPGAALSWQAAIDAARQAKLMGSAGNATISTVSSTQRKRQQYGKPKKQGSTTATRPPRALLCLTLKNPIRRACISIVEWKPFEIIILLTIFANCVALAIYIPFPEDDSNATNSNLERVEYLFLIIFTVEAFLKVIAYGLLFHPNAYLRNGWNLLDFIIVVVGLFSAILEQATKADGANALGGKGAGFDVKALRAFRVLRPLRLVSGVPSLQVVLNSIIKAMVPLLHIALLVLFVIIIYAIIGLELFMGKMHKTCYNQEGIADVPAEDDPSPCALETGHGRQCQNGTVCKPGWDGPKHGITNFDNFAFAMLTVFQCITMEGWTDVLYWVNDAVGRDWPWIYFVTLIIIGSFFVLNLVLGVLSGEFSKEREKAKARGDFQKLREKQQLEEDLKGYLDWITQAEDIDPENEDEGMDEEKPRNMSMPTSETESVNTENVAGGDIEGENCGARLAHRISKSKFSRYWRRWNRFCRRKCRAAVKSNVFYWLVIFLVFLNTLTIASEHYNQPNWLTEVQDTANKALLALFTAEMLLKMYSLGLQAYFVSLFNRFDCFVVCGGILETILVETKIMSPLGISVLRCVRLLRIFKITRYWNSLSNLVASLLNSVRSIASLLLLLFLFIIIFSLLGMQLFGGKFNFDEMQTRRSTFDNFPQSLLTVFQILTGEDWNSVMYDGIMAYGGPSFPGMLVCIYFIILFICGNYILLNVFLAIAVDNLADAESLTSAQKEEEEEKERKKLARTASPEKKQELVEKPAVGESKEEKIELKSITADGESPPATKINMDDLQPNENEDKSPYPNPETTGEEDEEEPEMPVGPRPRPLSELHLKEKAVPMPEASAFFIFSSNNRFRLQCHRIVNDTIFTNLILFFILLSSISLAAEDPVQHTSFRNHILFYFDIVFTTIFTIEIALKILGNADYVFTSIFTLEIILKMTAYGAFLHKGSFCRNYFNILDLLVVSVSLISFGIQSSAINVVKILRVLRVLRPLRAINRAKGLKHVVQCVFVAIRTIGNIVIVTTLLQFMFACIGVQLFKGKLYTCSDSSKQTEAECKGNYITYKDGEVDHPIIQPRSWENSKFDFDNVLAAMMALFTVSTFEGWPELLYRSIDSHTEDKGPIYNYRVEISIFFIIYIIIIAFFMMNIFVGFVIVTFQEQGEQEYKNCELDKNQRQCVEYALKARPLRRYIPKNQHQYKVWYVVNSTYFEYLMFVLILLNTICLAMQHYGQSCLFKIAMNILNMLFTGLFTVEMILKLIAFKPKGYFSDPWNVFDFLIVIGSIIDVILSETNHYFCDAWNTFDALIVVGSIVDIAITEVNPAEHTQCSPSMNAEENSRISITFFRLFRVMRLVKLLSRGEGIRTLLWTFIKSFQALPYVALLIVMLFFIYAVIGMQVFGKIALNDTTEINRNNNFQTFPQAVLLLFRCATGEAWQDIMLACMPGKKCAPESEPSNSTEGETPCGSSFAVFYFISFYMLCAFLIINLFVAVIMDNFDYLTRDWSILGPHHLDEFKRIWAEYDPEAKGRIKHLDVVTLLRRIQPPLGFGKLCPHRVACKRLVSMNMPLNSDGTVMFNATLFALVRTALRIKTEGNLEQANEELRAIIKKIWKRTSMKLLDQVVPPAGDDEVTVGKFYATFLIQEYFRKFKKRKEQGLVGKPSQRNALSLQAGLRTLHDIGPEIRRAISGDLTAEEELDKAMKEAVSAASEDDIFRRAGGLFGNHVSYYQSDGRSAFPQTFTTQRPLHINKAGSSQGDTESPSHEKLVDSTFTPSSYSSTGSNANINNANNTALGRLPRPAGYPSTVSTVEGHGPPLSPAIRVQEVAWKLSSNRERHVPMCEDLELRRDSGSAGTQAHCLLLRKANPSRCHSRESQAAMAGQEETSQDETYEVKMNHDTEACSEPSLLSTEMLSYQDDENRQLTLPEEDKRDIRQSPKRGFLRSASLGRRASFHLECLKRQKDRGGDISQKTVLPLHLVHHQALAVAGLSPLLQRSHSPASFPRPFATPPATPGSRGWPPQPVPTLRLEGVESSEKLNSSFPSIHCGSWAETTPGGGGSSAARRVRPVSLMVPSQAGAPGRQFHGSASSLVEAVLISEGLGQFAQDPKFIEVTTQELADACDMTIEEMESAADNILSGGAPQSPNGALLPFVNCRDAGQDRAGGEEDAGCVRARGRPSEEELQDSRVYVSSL
Summary of the method: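 Cav1.2 (L-type) channel block measured with a fluorescent calcium-influx FLIPR assay. Results are reported as % inhibition at 10 μM test concentration.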

[4] = biological target: T1, Nuclear receptor subfamily 1 group I member 2 (Homo sapiens, UniProt O75469); experiment: Activity at PXR by induction assay
T1 sequence (O75469 whole entry): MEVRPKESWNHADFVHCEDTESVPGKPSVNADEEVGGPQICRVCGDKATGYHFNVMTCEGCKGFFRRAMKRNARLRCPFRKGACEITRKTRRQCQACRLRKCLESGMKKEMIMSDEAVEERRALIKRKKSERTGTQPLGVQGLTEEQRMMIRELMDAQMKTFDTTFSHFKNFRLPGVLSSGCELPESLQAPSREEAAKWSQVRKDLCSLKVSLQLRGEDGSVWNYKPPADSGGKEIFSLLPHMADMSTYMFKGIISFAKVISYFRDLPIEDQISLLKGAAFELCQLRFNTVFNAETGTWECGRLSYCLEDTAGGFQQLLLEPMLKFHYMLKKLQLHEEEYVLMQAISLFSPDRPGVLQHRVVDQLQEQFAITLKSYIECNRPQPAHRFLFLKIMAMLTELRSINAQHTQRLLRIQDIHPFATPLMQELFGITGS

[5] = Metabolic stability in human liver microsomes assessed as compound remaining after 60 mins; type: ADME, Microsome; conditions: read-out: Stability
Summary of the method: (§3)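 Compounds incubated with human or rat liver microsomes for 60 min. Read-out is the percent of parent compound remaining.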

[6] = Metabolic stability in rat liver microsomes assessed as compound remaining after 60 mins; type: ADME, Microsome; conditions: read-out: Stability; summary of the method: as §3
Rattus norvegicus [7] = experiment: Dose normalized AUC in rat at 1 mg/kg, iv and 3 mg/kg, po; type: ADME, organism-based; conditions: in vivo; summary of the method: as §2
[8] = Plasma clearance in rat at 1 mg/kg, iv and 3 mg/kg, po; type: ADME, organism-based; summary of the method: as §2
[9] = Half life in rat at 1 mg/kg, iv and 3 mg/kg, po; type: ADME, organism-based; conditions: in vivo; summary of the method: as §2
Canis familiaris [10] = experiment: Dose normalized AUC in dog at 1 mg/kg, iv and 3 mg/kg, po; type: ADME, organism-based, Canis lupus familiaris; conditions: in vivo; summary of the method: as §1
[11] = Half life in dog at 1 mg/kg, iv and 3 mg/kg, po; type: ADME, organism-based, Canis lupus familiaris; conditions: in vivo; summary of the method: as §1
[12] = Oral bioavailability in dog at 3 mg/kg; type: ADME, organism-based, Canis lupus familiaris; conditions: in vivo
Cytochrome P450 3A4 = Cytochrome P450 3A4 (Homo sapiens, UniProt P08684); experiment: Inhibition of CYP3A4; type: ADME
Sequence of Cytochrome P450 3A4 (P08684 whole entry): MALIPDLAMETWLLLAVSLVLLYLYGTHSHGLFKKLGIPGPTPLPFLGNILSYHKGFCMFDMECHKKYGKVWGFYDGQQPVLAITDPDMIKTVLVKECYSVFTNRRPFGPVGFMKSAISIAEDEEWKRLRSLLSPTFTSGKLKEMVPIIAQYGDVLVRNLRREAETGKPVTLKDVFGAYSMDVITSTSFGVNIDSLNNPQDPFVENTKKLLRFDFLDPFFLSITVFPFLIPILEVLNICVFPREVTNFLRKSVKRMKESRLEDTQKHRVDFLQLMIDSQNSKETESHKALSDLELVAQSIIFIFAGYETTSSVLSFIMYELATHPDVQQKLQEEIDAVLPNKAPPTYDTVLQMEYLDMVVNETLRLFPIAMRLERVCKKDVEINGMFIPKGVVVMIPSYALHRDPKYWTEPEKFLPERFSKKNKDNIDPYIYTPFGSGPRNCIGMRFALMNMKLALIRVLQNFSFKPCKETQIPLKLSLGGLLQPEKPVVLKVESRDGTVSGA

Cytochrome P450 2D6 = Cytochrome P450 2D6 (Homo sapiens, UniProt P10635); experiment: Inhibition of CYP2D6; type: ADME
Sequence of Cytochrome P450 2D6 (P10635 whole entry): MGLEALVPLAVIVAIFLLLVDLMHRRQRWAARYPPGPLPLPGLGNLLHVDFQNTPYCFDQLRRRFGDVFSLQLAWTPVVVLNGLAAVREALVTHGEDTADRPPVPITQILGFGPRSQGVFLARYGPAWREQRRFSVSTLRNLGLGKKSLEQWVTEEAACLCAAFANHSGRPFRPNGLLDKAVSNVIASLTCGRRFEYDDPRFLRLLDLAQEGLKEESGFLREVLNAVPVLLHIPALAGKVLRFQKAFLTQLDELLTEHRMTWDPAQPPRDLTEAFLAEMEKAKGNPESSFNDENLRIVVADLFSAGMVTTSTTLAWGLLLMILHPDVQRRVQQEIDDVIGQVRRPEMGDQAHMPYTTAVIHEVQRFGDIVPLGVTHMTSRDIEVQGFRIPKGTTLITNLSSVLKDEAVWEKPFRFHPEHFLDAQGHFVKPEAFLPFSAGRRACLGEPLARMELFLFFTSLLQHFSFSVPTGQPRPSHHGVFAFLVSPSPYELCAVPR

Cytochrome P450 2C9 = Cytochrome P450 2C9 (Homo sapiens, UniProt P11712); experiment: Inhibition of CYP2C9; type: ADME
Sequence of Cytochrome P450 2C9 (P11712 whole entry): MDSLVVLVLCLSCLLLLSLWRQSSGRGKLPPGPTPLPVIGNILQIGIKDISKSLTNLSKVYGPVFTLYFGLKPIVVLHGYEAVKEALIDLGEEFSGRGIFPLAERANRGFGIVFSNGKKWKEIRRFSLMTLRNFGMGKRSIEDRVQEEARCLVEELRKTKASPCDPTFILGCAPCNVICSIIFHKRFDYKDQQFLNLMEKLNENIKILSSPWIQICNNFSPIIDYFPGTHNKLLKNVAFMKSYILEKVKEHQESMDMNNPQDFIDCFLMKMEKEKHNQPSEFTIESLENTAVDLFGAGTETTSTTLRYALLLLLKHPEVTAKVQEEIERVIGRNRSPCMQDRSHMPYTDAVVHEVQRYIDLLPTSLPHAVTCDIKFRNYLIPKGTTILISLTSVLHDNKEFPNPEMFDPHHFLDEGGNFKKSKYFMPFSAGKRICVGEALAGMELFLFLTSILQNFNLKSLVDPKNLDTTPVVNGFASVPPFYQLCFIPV

Rattus norvegicus [13] = experiment: Antinociceptive activity in rat assessed as reversal of complete Freund's adjuvant-induced pain at 3 mg/kg, po after 1 hr; type: functional
Summary of the method: (§4)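 Rat CFA-induced inflammatory pain model, oral dosing. Mechanical allodynia assessed by paw pressure and expressed as % reversal. Plasma and brain drug levels measured at 3 h post-dose.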

Rattus norvegicus [14] = experiment: Antinociceptive activity in rat assessed as reversal of complete Freund's adjuvant-induced pain at 3 mg/kg, po after 3 hrs; type: functional; summary of the method: as §4
Rattus norvegicus [15] = experiment: Antinociceptive activity in rat assessed as reversal of complete Freund's adjuvant-induced pain at 3 mg/kg, po after 8 hrs; type: functional; summary of the method: as §4
Rattus norvegicus [16] = experiment: Antinociceptive activity in rat assessed as reversal of complete Freund's adjuvant-induced pain at 10 mg/kg, po after 1 hr; type: functional; summary of the method: as §4
Rattus norvegicus [17] = experiment: Antinociceptive activity in rat assessed as reversal of complete Freund's adjuvant-induced pain at 10 mg/kg, po after 3 hrs; type: functional; summary of the method: as §4
Rattus norvegicus [18] = experiment: Antinociceptive activity in rat assessed as reversal of complete Freund's adjuvant-induced pain at 10 mg/kg, po after 8 hrs; type: functional; summary of the method: as §4
Rattus norvegicus [19] = experiment: Antinociceptive activity in rat assessed as reversal of complete Freund's adjuvant-induced pain at 30 mg/kg, po after 1 hr; type: functional; summary of the method: as §4
Rattus norvegicus [20] = experiment: Antinociceptive activity in rat assessed as reversal of complete Freund's adjuvant-induced pain at 30 mg/kg, po after 3 hrs; type: functional; summary of the method: as §4
Rattus norvegicus [21] = experiment: Antinociceptive activity in rat assessed as reversal of complete Freund's adjuvant-induced pain at 30 mg/kg, po after 8 hrs; type: functional; summary of the method: as §4
Rattus norvegicus [22] = experiment: Antiallodynic activity in rat spinal nerve ligation model of neuropathic pain assessed as reversal of mechanical allodynia at 10 mg/kg, po after 1 hr; type: functional
Summary of the method: (§5)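 Rat spinal nerve ligation neuropathic pain model, oral dosing. Read-out is % reversal of mechanical allodynia. Plasma and brain drug levels measured at 1 h. An efficacious (EC50) plasma exposure was derived.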

Rattus norvegicus [23] = experiment: Antiallodynic activity in rat spinal nerve ligation model of neuropathic pain assessed as reversal of mechanical allodynia at 10 mg/kg, po after 3 hrs; type: functional; summary of the method: as §5
Rattus norvegicus [24] = experiment: Antiallodynic activity in rat spinal nerve ligation model of neuropathic pain assessed as reversal of mechanical allodynia at 10 mg/kg, po after 8 hrs; type: functional; summary of the method: as §5
Rattus norvegicus [25] = experiment: Antiallodynic activity in rat spinal nerve ligation model of neuropathic pain assessed as reversal of mechanical allodynia at 30 mg/kg, po after 1 hr; type: functional; summary of the method: as §5
Rattus norvegicus [26] = experiment: Antiallodynic activity in rat spinal nerve ligation model of neuropathic pain assessed as reversal of mechanical allodynia at 30 mg/kg, po after 3 hrs; type: functional; summary of the method: as §5
Rattus norvegicus [27] = experiment: Antiallodynic activity in rat spinal nerve ligation model of neuropathic pain assessed as reversal of mechanical allodynia at 30 mg/kg, po after 8 hrs; type: functional; summary of the method: as §5
[28] = Volume of distribution at steady state in rat at 1 mg/kg, iv and 3 mg/kg, po; type: ADME, organism-based; conditions: in vivo, read-out: Vdss; summary of the method: as §2
[29] = Cmax in rat at 1 mg/kg, iv and 3 mg/kg, po; type: ADME, organism-based; conditions: in vivo; summary of the method: as §2
[30] = Plasma concentration in rat at 30 mg/kg, po after 3 hrs; type: ADME, organism-based; set-up: dose 30 mg/kg, route oral; conditions: read-out: Activity; summary of the method: as §4
[31] = Drug level in rat brain at 30 mg/kg, po after 3 hrs; type: ADME, organism-based; set-up: dose 30 mg/kg, route oral; conditions: read-out: Activity; summary of the method: as §4
[32] = Plasma concentration in rat spinal nerve ligation model at 30 mg/kg, po after 1 hrs; type: ADME, organism-based; set-up: dose 30 mg/kg, route oral; conditions: read-out: Activity; summary of the method: as §5
[33] = Drug level in spinal nerve ligation model rat brain at 30 mg/kg, po after 1 hrs; type: ADME, organism-based; set-up: dose 30 mg/kg, route oral; conditions: read-out: Activity; summary of the method: as §5
Rattus norvegicus [34] = species on record: Rattus norvegicus; experiment: Neurotoxicity in rat assessed as impairment of motor coordination at 8 uM plasma concentration by rotarod test; type: toxicity, organism-based; conditions: in vivo
Summary of the method: (§6)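 Rat Rotarod motor coordination test after IV doses of 3 and 10 mg/kg. Plasma and brain drug concentrations determined alongside coordination impairment.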

Rattus norvegicus [35] = species on record: Rattus norvegicus; experiment: Neurotoxicity in rat assessed as impairment of motor coordination at 6 uM brain concentration by rotarod test; type: toxicity, organism-based; conditions: in vivo; summary of the method: as §6
Plasma = experiment: Plasma concentration in rat at 3 mg/kg, iv; type: ADME, organism-based; set-up: dose 3 mg/kg, route intravenous; conditions: in vivo, read-out: Drug uptake; summary of the method: as §6
Brain = experiment: Drug level in rat brain at 3 mg/kg, iv; type: ADME, organism-based; set-up: dose 3 mg/kg, route intravenous; conditions: in vivo, read-out: Drug uptake; summary of the method: as §6
Rattus norvegicus [36] = species on record: Rattus norvegicus; experiment: Neurotoxicity in rat assessed as impairment of motor coordination at 1.9 uM plasma concentration by rotarod test; type: toxicity, organism-based; conditions: in vivo; summary of the method: as §6
Rattus norvegicus [37] = species on record: Rattus norvegicus; experiment: Neurotoxicity in rat assessed as impairment of motor coordination at 1.4 uM brain concentration by rotarod test; type: toxicity, organism-based; conditions: in vivo; summary of the method: as §6
Rattus norvegicus [38] = species on record: Rattus norvegicus; experiment: Antiallodynic activity in rat spinal nerve ligation model of neuropathic pain assessed as reversal of mechanical allodynia at 0.44 uM plasma concentration; type: functional, organism-based; summary of the method: as §5
Canis familiaris [39] = species on record: Canis familiaris; experiment: Cardiotoxicity in dog assessed as reduction in mean arterial pressure at >2 uM plasma concentration; type: toxicity, organism-based, Canis lupus familiaris
Summary of the method: (§7)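 Barbiturate-anesthetized, ventilated dogs given rising IV doses of 1, 3 and 10 mg/kg. Mean arterial pressure and heart rate recorded against plasma drug concentration.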

Canis familiaris [40] = species on record: Canis familiaris; experiment: Cardiotoxicity in dog assessed as reduction in heart rate at maximal plasma exposure; type: toxicity, organism-based, Canis lupus familiaris; set-up: scale not given: the % may be the effect or the level left; summary of the method: as §7

CC(C)(C)NC(=O)Cn1c(-c2ccc(OC(F)(F)F)cc2)cc2cc(C(C)(C)C(=O)NC(C)(C)C)ccc21
clearance [1]: 5.6 mL/min/kg
bioavailability [2]: 68%
inhibition at 10 µM [3]: 85%
EC50 [4]: > 30 µM
remaining at 1 h [5]: 20%
remaining at 1 h [6]: 20%
AUC (Rattus norvegicus [7]): 0.34 µM·kg·h/mg
clearance [8]: 64 mL/min/kg
half-life [9]: 1.4 h
AUC (Canis familiaris [10]): 1.02 µM·kg·h/mg
half-life [11]: 4.6 h
bioavailability [12]: 18%
IC50 (Cytochrome P450 3A4): > 10 µM
IC50 (Cytochrome P450 2D6): > 10 µM
IC50 (Cytochrome P450 2C9): > 10 µM
Activity (Rattus norvegicus [13]): 36%
Activity (Rattus norvegicus [14]): 37%
Activity (Rattus norvegicus [15]): 17%
Activity (Rattus norvegicus [16]): 57%
Activity (Rattus norvegicus [17]): 52%
Activity (Rattus norvegicus [18]): 22%
Activity (Rattus norvegicus [19]): 66%
Activity (Rattus norvegicus [20]): 68%
Activity (Rattus norvegicus [21]): 32%
Activity (Rattus norvegicus [22]): 45%
Activity (Rattus norvegicus [23]): 47%
Activity (Rattus norvegicus [24]): 14%
Activity (Rattus norvegicus [25]): 68%
Activity (Rattus norvegicus [26]): 50%
Activity (Rattus norvegicus [27]): 27%
Vd [28]: 5.1 L/kg
Cmax [29]: 290 nM
concentration at 3 h [30]: 750 nM
concentration at 3 h [31]: 170 nM
concentration at 1 h [32]: 410 nM
concentration at 1 h [33]: 260 nM
Activity (Rattus norvegicus [34]): Toxic
Activity (Rattus norvegicus [35]): Toxic
concentration (Plasma): 1900 nM
concentration (Brain): 1400 nM
Activity (Rattus norvegicus [36]): Non-toxic
Activity (Rattus norvegicus [37]): Non-toxic
Activity (Rattus norvegicus [38]): Active
Activity (Canis familiaris [39]): Toxic
Activity (Canis familiaris [40]): 32%
